Reference: ChEMBL document CHEMBL1759940, “Synthesis and anticonvulsant activity of 8-alkoxy-5,6-dihydro-4H-[1,2,4]triazolo[4,3-a][1]benzazepin-1-one derivatives” (Eur J Med Chem, 2011)
Calls of active or inactive are those of the source. The calls are words filed in the database; no cut-off is given here.

Tests used:
[1] = test system: Mus musculus; assay: Anticonvulsant activity in Swiss mouse assessed as protection against maximal electroshock-induced seizures at 30 mg/kg, ip administered 30 mins before electroshock challenge measured after 30 mins; assay type: functional, organism-based; set-up: dose 30 mg/kg
Summary of the method: (§1)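 Swiss mice (18-22 g) given the test compound i.p. in DMSO at 30, 100 or 300 mg/kg for phase I screening. Maximal electroshock was applied 30 min after dosing, and protection against the MES-induced seizure was scored.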

[2] = test system: Mus musculus; assay: Anticonvulsant activity in Swiss mouse assessed as protection against subcutaneous pentylenetetrazol-induced seizures at 30 mg/kg, ip after 30 mins; assay type: functional, organism-based; set-up: dose 30 mg/kg
Summary of the method: (§2)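 Swiss mice (18-22 g) were dosed i.p. in DMSO at 30, 100 or 300 mg/kg. Pentylenetetrazol (85 mg/kg) was then injected s.c. Protection meant no clonic spasms lasting at least 5 s over a 30 min period after test compound administration.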

[3] = test system: Mus musculus; assay: Anticonvulsant activity in ip dosed Swiss mouse assessed as protection against maximal electroshock-induced seizures administered 30 mins before electroshock challenge measured after 30 mins; assay type: functional
Summary of the method: (§3)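 Phase II quantification in Swiss mice (18-22 g), with compounds dissolved in DMSO and given i.p. Groups of 10 mice received a range of doses until at least three points fell within 10-90% protection against MES-induced seizures. ED50 and 95% confidence intervals were derived by the trimmed Spearman-Karber method.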

[4] = organism: Mus musculus; assay: Protective index, ratio of TD50 for Swiss mouse to ED50 for Swiss mouse by maximal electroshock-induced seizures test; assay type: functional
[5] = Neurotoxicity against Swiss mouse after 4 hrs by rotarod ataxia test; assay type: toxicity, organism-based; conditions: in vivo
Summary of the method: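 Neurologic deficit was scored in Swiss mice (18-22 g) by rotarod ataxia test after i.p. dosing in DMSO (phase I: 30, 100, 300 mg/kg, assessed at 30 min and 4 h). For TD50, groups of 10 mice received a range of doses giving at least three points within 10-90% minimal neurotoxicity, calculated by trimmed Spearman-Karber with 95% confidence intervals.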

[6] = test system: Mus musculus; assay: Anticonvulsant activity in Swiss mouse assessed as protection against subcutaneous pentylenetetrazol-induced seizures at 300 mg/kg, ip after 30 mins; assay type: functional, organism-based; set-up: dose 300 mg/kg; summary of the method: as §2
[7] = test system: Mus musculus; assay: Anticonvulsant activity in ip dosed Swiss mouse assessed as protection against maximal electroshock-induced seizures after 30 mins; assay type: functional; conditions: 0.5 h; summary of the method: as §3
[8] = test system: Mus musculus; assay: Anticonvulsant activity in Swiss mouse assessed as protection against subcutaneous pentylenetetrazol-induced seizures at 100 mg/kg, ip after 30 mins; assay type: functional, organism-based; set-up: dose 100 mg/kg; summary of the method: as §2
[9] = test system: Mus musculus; assay: Protective index, ratio of TD50 for Swiss mouse to ED50 for Swiss mouse by subcutaneous pentylenetetrazol-induced seizure test; assay type: functional
[10] = test system: Mus musculus; assay: Anticonvulsant activity in Swiss mouse assessed as protection against maximal electroshock-induced seizures at 100 mg/kg, ip administered 30 mins before electroshock challenge measured after 30 mins; assay type: functional, organism-based; set-up: dose 100 mg/kg; summary of the method: as §1
[11] = test system: Mus musculus; assay: Anticonvulsant activity in Swiss mouse assessed as protection against maximal induced seizures at 300 mg/kg, ip administered 30 mins before electroshock challenge measured after 30 mins; assay type: functional, organism-based; set-up: dose 300 mg/kg; summary of the method: as §1

Compound | Activity [1] | Activity [2] | ED50 [3] [mg/kg] | PI [4] | TD50 at 4 h [5] [mg/kg] | Activity [6] | ED50 [7] [mg/kg] | Activity [8] | PI [9] | Activity [10] | Activity [11]
O=c1[nH]nc2n1-c1ccc(OCc3ccccc3F)cc1CCC2 | Active | inactive | 18.4 | >50.6 | > 931 | inactive | – | – | – | – | –
O=c1[nH]nc2n1-c1ccc(OCc3cccc(Cl)c3)cc1CCC2 | – | – | 26.4 | >35.3 | > 931 | – | – | – | – | – | –
CCCCCCOc1ccc2c(c1)CCCc1n[nH]c(=O)n1-2 | Active | – | 17.9 | >62.4 | > 1120 | – | 17.9 | Active | >24 | – | –
O=c1[nH]nc2n1-c1ccc(OCc3ccc(Cl)cc3)cc1CCC2 | – | – | 40.1 | >23.2 | > 931 | inactive | – | – | – | Active | –
Cc1ccc(COc2ccc3c(c2)CCCc2n[nH]c(=O)n2-3)cc1 | – | inactive | 50 | >18.6 | > 931 | – | – | inactive | – | – | –
COc1ccc2c(c1)CCCc1n[nH]c(=O)n1-2 | – | inactive | – | – | – | inactive | – | inactive | – | – | Active
O=c1[nH]nc2n1-c1ccc(OCc3ccccc3Cl)cc1CCC2 | – | – | 32.9 | >28.3 | > 931 | – | – | inactive | – | Active | –
O=c1[nH]nc2n1-c1ccc(OCc3ccc(Br)cc3)cc1CCC2 | – | – | 55.8 | >16.7 | > 931 | – | – | – | – | Active | –
CCCCCOc1ccc2c(c1)CCCc1n[nH]c(=O)n1-2 | Active | – | 24.6 | >45.4 | > 1120 | – | 24.6 | Active | >29.4 | – | –
CCCOc1ccc2c(c1)CCCc1n[nH]c(=O)n1-2 | – | inactive | 75.5 | >12.3 | > 931 | – | – | – | – | – | –
O=c1[nH]nc2n1-c1ccc(OCc3ccc(F)cc3)cc1CCC2 | – | inactive | 22.8 | >40.8 | > 931 | – | – | – | – | – | –
NC(=O)N1c2ccccc2C=Cc2ccccc21 [CARBAMAZEPINE] | – | – | 9.2 | – | 74.4 | – | 9.2 | – | <0.74 | – | –
CCCCOc1ccc2c(c1)CCCc1n[nH]c(=O)n1-2 | – | – | 37.3 | >29.9 | > 1120 | – | 37.3 | Active | >17 | Active | –
O=c1[nH]nc2n1-c1ccc(OCc3cccc(F)c3)cc1CCC2 | Active | inactive | 17.6 | >52.9 | > 931 | – | – | inactive | – | – | –
CCCCCCCOc1ccc2c(c1)CCCc1n[nH]c(=O)n1-2 | Active | – | 17.6 | >63.4 | > 1120 | – | 17.6 | Active | >25.9 | – | –
CCCCCCCCOc1ccc2c(c1)CCCc1n[nH]c(=O)n1-2 | – | – | 20.7 | >54 | > 1120 | – | 20.7 | Active | >22.2 | – | –
O=c1[nH]nc2n1-c1ccc(OCc3ccccc3)cc1CCC2 | – | – | 30.5 | >30.5 | > 931 | – | – | – | – | Active | –
